Activity calls are given as the source filed them. The calls are words filed in the database; no cut-off is given here.

Test [1] addresses T1, Peroxisome proliferator-activated receptor gamma (Homo sapiens, UniProt P37231).
T1 sequence (P37231 whole entry): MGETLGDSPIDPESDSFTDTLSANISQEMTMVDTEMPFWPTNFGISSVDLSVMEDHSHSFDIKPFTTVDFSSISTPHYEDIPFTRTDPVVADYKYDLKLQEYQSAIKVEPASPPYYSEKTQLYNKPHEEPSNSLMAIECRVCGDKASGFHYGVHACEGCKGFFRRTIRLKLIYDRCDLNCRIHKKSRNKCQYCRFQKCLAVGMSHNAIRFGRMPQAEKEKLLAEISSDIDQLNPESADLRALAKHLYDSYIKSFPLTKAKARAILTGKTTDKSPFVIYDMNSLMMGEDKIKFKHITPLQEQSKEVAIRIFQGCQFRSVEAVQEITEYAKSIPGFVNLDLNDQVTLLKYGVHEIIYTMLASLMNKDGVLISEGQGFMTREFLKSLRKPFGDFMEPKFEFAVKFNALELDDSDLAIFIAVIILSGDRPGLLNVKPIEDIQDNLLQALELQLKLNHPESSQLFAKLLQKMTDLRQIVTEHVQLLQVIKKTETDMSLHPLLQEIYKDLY
Briefly: Partial agonist activity at human PPARgamma-LBD/Gal4 DNA binding domain by transactivation assay.

For test [2], the target named is T2, Type-1 angiotensin II receptor (Homo sapiens, UniProt P30556).
T2 sequence (P30556 whole entry): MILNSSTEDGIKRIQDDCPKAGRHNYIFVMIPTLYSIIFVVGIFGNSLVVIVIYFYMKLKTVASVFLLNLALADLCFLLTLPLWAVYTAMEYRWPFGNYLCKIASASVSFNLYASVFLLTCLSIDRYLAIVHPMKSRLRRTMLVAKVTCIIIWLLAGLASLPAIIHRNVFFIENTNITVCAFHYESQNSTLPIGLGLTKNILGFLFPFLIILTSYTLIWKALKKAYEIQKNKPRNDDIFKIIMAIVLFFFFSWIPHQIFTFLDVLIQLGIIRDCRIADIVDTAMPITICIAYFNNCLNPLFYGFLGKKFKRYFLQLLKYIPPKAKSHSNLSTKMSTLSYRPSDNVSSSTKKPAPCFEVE
Briefly: Displacement of [125I]Tyr4-Sar1,Ile8-Angiotensin II from human Angiotensin 1 receptor after 60 mins by scintillation counting.

In test [3] the test system is Rattus norvegicus. As to the kind of experiment: Antidiabetic activity in ZDF rat assessed as blood glucose level at 3 mg/kg, po QD for 40 days (reference value: 771+/-60 mg/dL). Type of test: functional.
Test [4] relates to Rattus norvegicus. Briefly: Antidiabetic activity in ZDF rat assessed as adiponectin level at 3 mg/kg, po QD for 40 days (reference value: 11.9+/-1.5 ug/ml). The test is classed as functional.
The subject of test [5] is Rattus norvegicus. Briefly: Antidiabetic activity in ZDF rat assessed as triglyceride level at 3 mg/kg, po QD for 40 days (reference value: 618+/-52 mg/dL). The test is classed as functional.
Test [6] relates to Rattus norvegicus. As to the kind of experiment: Antidiabetic activity in ZDF rat assessed as body weight gain at 3 mg/kg, po QD for 40 days measured on day 6 (reference value: 133+/-9 g). Further details: dose 3 mg/kg. The test is classed as functional, organism-based.
For test [7], the system named is Rattus norvegicus. As to the kind of experiment: Antidiabetic activity in ZDF rat assessed as body weight gain at 3 mg/kg, po QD for 40 days (reference value: 133+/-9 g). Type of test: functional. An outline of the steps:
(§1)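 Male ZDF rats, starting at about 6 weeks old, were dosed orally once daily for 40 days in 1.5% CMC/0.2% Tween 20 suspension, n = 8/group. Body weight was followed over the study. Gain was calculated per animal from day 0 to day 40 and compared with vehicle and pioglitazone (3 mg/kg) groups. Data are mean ± SEM.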

Test [8] relates to Rattus norvegicus. As to the kind of experiment: Antidiabetic activity in ZDF rat assessed as triglyceride level at 100 mg/kg, po QD for 40 days (reference value: 618+/-52 mg/dL). Type of test: functional.
The test system of test [9] is Rattus norvegicus. As to the kind of experiment: Antidiabetic activity in ZDF rat assessed as body weight gain at 100 mg/kg, po QD for 40 days (reference value: 133+/-9 g). Type of test: functional. In a few lines: as §1
Test [10] deals with Rattus norvegicus. As to the kind of experiment: Antidiabetic activity in ZDF rat assessed as adiponectin level at 100 mg/kg, po QD for 40 days (reference value: 11.9+/-1.5 ug/ml). The test is classed as functional.
Test [11] has as its system Rattus norvegicus. As to the kind of experiment: Antidiabetic activity in ZDF rat assessed as body weight gain at 100 mg/kg, po QD for 40 days measured on day 32 (reference value: 133+/-9 g). The test is classed as functional, organism-based. Further details: dose 100 mg/kg.
In test [12] the test system is Rattus norvegicus. As to the kind of experiment: Antidiabetic activity in ZDF rat assessed as blood glucose level at 100 mg/kg, po QD for 40 days (reference value: 771+/-60 mg/dL). The test is classed as functional.

For the molecule `CCc1cc(C)c2nc(C(C)C)n([C@H]3CCc4cc(-c5ccccc5-c5nnn[nH]5)ccc43)c2n1`, in [1], a half-maximal effect (EC50) was put at 264 nM. The molecule also displayed an IC50 in test [2] of 16.9 nM.
The like results for `CCc1c(C)nc2c(nc(CC)n2[C@H]2CCc3cc(-c4ccccc4-c4nnn[nH]4)ccc32)c1C` were, in that order, 1340 nM and 15.7 nM.
Turning to `CCc1nc2c(C)cc(C)nc2n1Cc1ccc(-c2ccccc2-c2nnn[nH]2)cc1` [L-158809], the EC50 in [1] is over 20000 nM.
For `CCc1nc2c(CC(C)C)cc(C)nc2n1[C@H]1CCc2cc(-c3ccccc3-c3nnn[nH]3)ccc21`, in test [1], the EC50 amounted to 165 nM. Moreover, the half-maximal inhibitory concentration (IC50) in test [2] is 748 nM.
In [2], `CCc1nc2c(C)cc(Cc3ccccc3)nc2n1[C@H]1CCc2cc(-c3ccccc3-c3nnn[nH]3)ccc21` returned an IC50 of 5.2 nM.
In test [1], `Cc1cc(CC(C)C)nc2c1nc(C(C)C)n2[C@H]1CCc2cc(-c3ccccc3-c3nnn[nH]3)ccc21` had an EC50 of 89 nM. The IC50 in [2] was determined as 3.5 nM.
The like results for `CCc1cc(C)c2nc(CC)n([C@H]3CCc4cc(-c5ccccc5-c5nnn[nH]5)ccc43)c2n1` were, in that order, 494 nM and 6.8 nM.
For the molecule `CCc1ccc(CCOc2ccc(CC3SC(=O)NC3=O)cc2)nc1` (stereo unspecified) [PIOGLITAZONE], the Activity with Rattus norvegicus [3] turned out to be 118 mg/dL; with Rattus norvegicus [4] it was 30.5 µg/mL; with Rattus norvegicus [5], 316 mg/dL; in the test on Rattus norvegicus [7] it was 269 g. The result in the test on Rattus norvegicus [6] was Active.
As for `CCc1nc2c(C)cc(C)nc2n1[C@@H]1CCc2cc(-c3ccccc3-c3nnn[nH]3)ccc21`, in test [1], the EC50 stood at 2620 nM. Further, in [2], the IC50 came out at 661 nM.
The like results for `CCc1nc2c(C)cc(CC(C)C)nc2n1[C@H]1CCc2cc(-c3ccccc3C(=O)O)ccc21` were, in that order, 175 nM and 10.5 nM.
The like results for `CCc1nc2c(C)c(C)c(C)nc2n1[C@H]1CCc2cc(-c3ccccc3-c3nnn[nH]3)ccc21` were, in that order, 1820 nM and 202 nM.
For the molecule `CCCc1nc2c(C)cc(C)nc2n1[C@H]1CCc2cc(-c3ccccc3-c3nnn[nH]3)ccc21`, a half-maximal response in [1] (EC50) required 1320 nM. This molecule also displayed an IC50 in [2] of 13.3 nM.
The molecule `Cc1cc(C)c2nc(C(C)C)n([C@H]3CCc4cc(-c5ccccc5-c5nnn[nH]5)ccc43)c2n1` displayed an EC50 in test [1] of 295 nM. This molecule showed an IC50 in test [2] of 10.2 nM.
In [1], `CCc1nc2c(C)cc(C)nc2n1C1CCc2cc(-c3ccccc3-c3nn[nH]n3)ccc21` (racemic) came in with a concentration giving a half-maximal response (EC50) of 574 nM. Also, the half-inhibitory concentration (IC50) in test [2] is 96 nM.
For `CCCCc1nc2c(C)cc(C)nc2n1C1CCc2cc(-c3ccccc3-c3nn[nH]n3)ccc21` (racemic) the same measures were 2200 nM and 238 nM.
For `CCc1nc2c(C)cc(C)nc2n1[C@H]1CCc2cc(-c3ccccc3-c3nnn[nH]3)ccc21` the same measures were 591 nM and 7.6 nM.
`CCCc1nc2c(C)cc(-c3nc4ccccc4n3C)cc2n1Cc1ccc(-c2ccccc2C(=O)O)cc1`: the Activity worked out at 935 mg/dL in the test on Rattus norvegicus [8], 157 g with Rattus norvegicus [9], 13.2 µg/mL with Rattus norvegicus [10] and 510 mg/dL in the test with Rattus norvegicus [12]. In addition, the EC50 in [1] was determined as 1520 nM. Also, in the test on Rattus norvegicus [11], the outcome was Active.
`Cc1cc(C)c2nc(C3CC3)n([C@H]3CCc4cc(-c5ccccc5-c5nnn[nH]5)ccc43)c2n1` had a concentration for a half-maximal effect (EC50) in test [1] of 762 nM. Also, the IC50 in test [2] is 8.2 nM.

For the origin of these results see ChEMBL document CHEMBL1800018, “Discovery of a series of imidazo[4,5-b]pyridines with dual activity at angiotensin II type 1 receptor and peroxisome proliferator-activated receptor-γ” (J Med Chem, 2011).
